# Source: ChEMBL document CHEMBL4038313, “Expanding the Antiviral Spectrum of 3-Fluoro-2-(phosphonomethoxy)propyl Acyclic Nucleoside Phosphonates: Diamyl Aspartate Amidate Prodrugs” (J Med Chem, 2017)
# How the values were obtained:
# [1] = Half life in human plasma at 1 uM by HPLC-MS/MS method; type: ADME, cell-free
# Summary of the method: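 Human plasma preincubated 10 min with pH 7.4 phosphate buffer at 37 °C. Compound added at final 1 μM and sampled at 0, 0.5, 1, 1.5 and 2 h into acetonitrile. Centrifuged and analysed by HPLC-MS/MS. t1/2 is the mean of two experiments.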
# [2] = tested on: Hepatitis B virus; assay: Antiviral activity against HBV ayw1 infected in human HepG2(2.2.15) cells assessed as reduction in viral replication by measuring intracellular viral DNA copy number after 6 days byr by real-time qPCR assay; type: functional, cell-based; conditions: ayw1, HepG2 2.2.15, 144 h
# Summary of the method: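 Run as the HepG2.2.15 6-day assay (triplicate compound, medium with compound renewed at day 3). At the end, total intracellular DNA was isolated from the cells and HBV DNA copy number measured by TaqMan qPCR. EC50/EC90 derived; SI is CC50/EC50.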
# [3] = tested on: Hepatitis B virus; assay: Antiviral activity against HBV ayw1 infected in human HepG2(2.2.15) cells assessed as reduction in viral replication by measuring extracellular viral DNA copy number after 6 days by real-time qPCR method; type: functional, cell-based; conditions: ayw1, HepG2 2.2.15, 144 h
# Summary of the method: (§1)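 HepG2.2.15 cells (two copies of HBV ayw1 genome), 1.5 × 10^4/well in DMEM with 2% FBS and 380 μg/mL G418. After 16–24 h, compound added in triplicate, medium with compound renewed at day 3. Supernatant collected at day 6, Pronase-treated, and extracellular HBV DNA measured by TaqMan qPCR (precore/core) against an HBV DNA standard curve. EC50/EC90 derived; CC50 by MTS uptake.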
# [4] = tested on: Human alphaherpesvirus 3; assay: Antiviral activity against thymidine kinase expressing Varicella-Zoster virus Oka strain assessed as inhibition of plaque formation; type: functional; conditions: Human alphaherpesvirus 3, strain Oka vaccine
# Summary of the method: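 HEL fibroblast monolayers inoculated with 100 CCID50 HCMV (AD-169, Davis) or 20 PFU VZV (TK+ Oka, TK− 07-1). Adsorbed 1–2 h, inoculum removed, then incubated with compound dilutions. HCMV cytopathicity or VZV plaques scored once untreated infected controls reached completion. EC50 is 50% reduction. SI is CC50/EC50, and the potency ratio is the ratio of EC50s.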
# [5] = Selectivity index, ratio of CC50 for human PHA-stimulated PBMCs to IC50 for CCR5 tropic HIV1 BaL infected in human PHA-stimulated PBMC
# [6] = Stability of the compound in pH 1 buffer at 2 mg after 5 hrs by 31P NMR spectroscopy; type: physicochemical; conditions: pH 1, 5 h
# Summary of the method: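 2.0 mg compound in 0.2 mL acetone-d6 plus 0.3 mL pH 1 buffer (equal parts 0.2 M HCl and 0.2 M KCl). In situ 31P NMR (202 MHz) at 37 °C, spectra every 30 min over 14 h.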
# [7] = Selectivity index, ratio of CC50 for HepG2.2.15 cells to EC50 for HBV ayw1 infected in human HepG2(2.2.15) cells assessed as reduction in viral replication by measuring extracellular viral DNA copy; summary of the method: as §1
# [8] = tested on: Human immunodeficiency virus 1; assay: Antiviral activity against CCR5 tropic HIV1 BaL infected in human PHA-stimulated PBMC assessed as inhibition of viral replication by measuring reduction in p24 antigen production preincubated with cells for 30 mins followed by viral infection measured on day 10 post infection in presence of IL-2 by ELISA; type: functional; conditions: Human immunodeficiency virus 1, BaL
# Summary of the method: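 PBMCs stimulated with 2 μg/mL PHA for 3 days at 37 °C, then 5 × 10^5 cells/ml preincubated 30 min at 37 °C with serial compound dilutions plus 2 ng/mL IL-2. Infected with 1500 pg/well HIV-1 BaL or 500 pg/well other isolates. IL-2 re-added on days 3 and 6. Supernatant p24 Ag measured by ELISA at day 10. EC50 is 50% inhibition of replication.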
# [9] = Cytotoxicity against human MT4 cells assessed as reduction in cell viability after 6 days by XTT tetrazolium dye-based assay
# Summary of the method: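 MT-4 cells, 1 × 10^4 per well, given compound dilutions and wild-type NL4-3 or K65R NL4-3. Virus titred to give 85–95% cell killing at day 6. Incubated 6 days at 37 °C, 5% CO2. Viability read by XTT at 450/650 nm. EC50 from CPE reduction and toxicity from uninfected drug wells, by four-parameter fit. Fold change is K65R EC50 over wild-type EC50.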
# [10] = tested on: Human immunodeficiency virus 1; assay: Antiviral activity against CXCR4-tropic HIV-1 NL4-3 infected in human TZM-bl cells assessed as inhibition of virus-induced cytopathic effect preincubated with cells for 30 mins followed by viral infection measured after 48 hrs in presence of p-24 HIV-1 Ag by luciferase reporter gene assay; type: functional, cell-based; conditions: Human immunodeficiency virus 1, NL4-3, TZM-bl
# Summary of the method: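 TZM-bl cells, 1 × 10^4 per well in DMEM with 10% FBS and 10 mM […], incubated 30 min at 37 °C with compound. Then HIV-1 NL4.3 (X4) or BaL (R5) added at 100 pg p24 Ag per well. After 48 h, cells lysed with luciferase substrate. Tat-induced luminescence read after 10 min dark incubation as a measure of replication.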
# [11] = Cytotoxic activity against HEL cells assessed as reduction in cell proliferation after 3 days by coulter counting method; type: cell-based; conditions: human
# Summary of the method: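 HEL cells seeded at 5 × 10^3/well, grown 24 h, then given compound for 3 days at 37 °C. Cell number counted by Coulter counter. CC50 is 50% reduction of proliferation relative to untreated controls, read from graphic plots.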
# [12] = Stability of the compound in phosphate buffer of pH 8 at 1 mg after 14 hrs by 31P NMR spectroscopy; type: physicochemical; conditions: read-out: Stability
# Summary of the method: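 1 mg compound in 0.2 mL acetone-d6 plus 0.3 mL pH 8 buffer (0.1 M Na2HPO4 adjusted with 0.1 M HCl). In situ 31P NMR (202 MHz) at 37 °C, spectra every 30 min over 14 h.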
# [13] = tested on: Human immunodeficiency virus 1; assay: Potency index, ratio of (S)-9-[3-Fluoro-2-(phosphonomethoxy)propyl]adenine EC50 to compound EC50 for CXCR4-tropic HIV-1 NL4-3 infected in human TZM-bl cells; type: functional
# [14] = Selectivity index, ratio of CC50 for human TZM-bl cells to EC50 for CXCR4-tropic HIV-1 NL4-3 infected in human TZM-bl cells; type: toxicity, cell-based; conditions: read-out: Ratio CC50/EC50
compound,measurement,setting,value
CCCCCOC(=O)C[C@H](NP(=O)(CO[C@H](CF)Cn1cnc2c(N)ncnc21)Oc1ccccc1)C(=O)OCCCCC (stereo partly specified),half-life at 1 µM,[1],1.48 h
same,EC50,[2],20 nM
same,EC90,[2],6080 nM
same,EC50,[3],10 nM
same,EC90,[3],1970 nM
same,EC50,[4],50 nM
same,Ratio CC50/IC50,[5],>113
same,Stability,[6],Stable
same,Ratio CC50/EC50,[7],2256
same,IC50,[8],22 nM
same,CC50 at 144 h,[9],> 1000 nM
same,EC50,[10],10 nM
same,CC50 at 72 h,[11],1960 nM
same,remaining at 14 h,[12],58%
same,Ratio EC50,[13],600
same,selectivity ratio,[14],3320
